Data set [1] can be described thus: Amorphous solubility determination, ultracentrifugation. In kind it is physicochemical. The note with it: phosphate buffer with HPMCAS, pH 6.5, aqueous buffer, kinetic from dmso stock. Put shortly: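 Test compound DMSO stock added to 50 mM pH 6.5 sodium phosphate buffer with 100 μg/mL predissolved HPMCAS, keeping organic solvent below 2% (v/v). Mixture stirred 15 min to form amorphous aggregates, then spun at 35,000 rpm for 30 min. Supernatant diluted 1:1 in mobile phase and quantified by isocratic C18 HPLC at 210 nm. At least triplicate.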

Data set [2] in a line: Flux measurements, Franz diffusion cells. It is filed as in vitro ADME.
Data set [3] can be described thus: Particle size determination by dynamic light scattering. It is filed as physicochemical.
The conditions of data set [4]: cited from earlier work.
For data set [5] the following is noted: cited from earlier work; for glass transition temperature (Tg) / Tg, dry: dry.
Data set [6] can be described thus: Wet glass transition temperature. Particulars: amorphous drug equilibrated at 97% relative humidity 48 h; DSC onset. In kind it is physicochemical. Put shortly: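 Amorphous test compound powder was freshly prepared and vacuum-dried overnight at room temperature. Then 5–10 mg in open hermetic pans was held at 97% relative humidity (saturated potassium sulfate) for 48 h. Pans sealed; DSC run 0 to 90 °C at 10 °C/min. Onset glass transition taken as wet Tg. Triplicate.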

Converted amounts (≈) assume the structure as drawn. “And” between values parts separate entries of the source, which are not always exact repeats. Equal entries are not always repeated. Where two headings read alike, the source gives them in different places.

On to `COC(=O)N[C@H](C(=O)N[C@@H](Cc1ccccc1)[C@@H](O)CN(Cc1ccc(-c2ccccn2)cc1)NC(=O)[C@@H](NC(=O)OC)C(C)(C)C)C(C)(C)C` [atazanavir], for which the solubility at 15 min in data set [1] was 0.0377 ± 0.0032 mg/mL (≈ 53.5 µM). Also, the transmembrane flux in data set [2] (donor ∼20 μg/mL, 150 rpm, no BSA, 37 °C) is 0.023 ± 0.003 μg/(min·cm^2); in data set [2] (donor ∼20 μg/mL, 300 rpm, no BSA, 37 °C), 0.030 ± 0.003 μg/(min·cm^2); in data set [2] (donor ∼20 μg/mL, 500 rpm, no BSA, 37 °C) it was 0.041 ± 0.005 μg/(min·cm^2); in data set [2] (donor ∼40 μg/mL (amorphous solubility), 300 rpm, no BSA, 37 °C), 0.048 ± 0.012 μg/(min·cm^2); in data set [2] (donor ∼40 μg/mL, 500 rpm, no BSA, 37 °C), 0.070 ± 0.008 μg/(min·cm^2); in data set [2] (donor ∼40 μg/mL, 1000 rpm, no BSA, 37 °C), 0.072 ± 0.019 μg/(min·cm^2). For the same molecule, in data set [2] (stirring rates equal to or higher than 300 rpm, no BSA), the “donor concentration at which a flux plateau was observed” value is “about 150 μg/mL”. Also, the Z-average in data set [3] (particles from stock 5 mg/mL, 1000 rpm, 37 °C) was determined as 193 ± 4 nm; in data set [3] (particles from stock 20 mg/mL, 1000 rpm, 37 °C) it was 460 ± 23 nm. The “diffusion coefficient Dp” value in data set [3] (particles from stock 5 mg/mL, 1000 rpm, 37 °C (193 nm), listed as ATZ) is reported as 3.43 ± 0.07 ×10^–8 cm^2/s; in data set [3] (particles from stock 20 mg/mL, 1000 rpm, 37 °C (460 nm), listed as ATZ), 1.44 ± 0.07 ×10^–8 cm^2/s. In data set [4] (basic), the pKa was 4.52,[45] basic. For the same molecule, in data set [5], the “glass transition temperature (Tg)” value was 104 °C. In addition, the “Tg, wet” value in data set [5] (water saturated amorphous precipitates) was 51 °C.
Turning to `Clc1ccccc1C(c1ccccc1)(c1ccccc1)n1ccnc1` [clotrimazole], in data set [1], the solubility at 15 min stood at 0.0077 ± 0.0003 mg/mL (≈ 22.3 µM). Also, the “bulk concentration at which a flux plateau was observed” value in data set [2] (150 rpm, 37 °C, 3% BSA) was “around 150 μg/mL”. In data set [4] (basic), the pKa was 5.89,[45] basic. Moreover, in data set [5], the “Tg, dry” value was 28,[45] NA ^a °C and the “glass transition temperature (Tg)” value is 28 °C.
In data set [1], `Cc1cccc(C)c1OCC(=O)N[C@@H](Cc1ccccc1)[C@@H](O)C[C@H](Cc1ccccc1)NC(=O)[C@H](C(C)C)N1CCCNC1=O` [lopinavir] returned a solubility at 15 min of 0.0193 ± 0.002 mg/mL (≈ 30.7 µM). Further, in data set [6], the “Tg, wet” value is 42 °C and 42.2 ± 1.8 °C. Also, the Z-average is reported as 254 ± 3 nm in data set [3] (particles from stock 5 mg/mL, 1000 rpm, 25 °C); 454 ± 10 nm in data set [3] (particles from stock 12 mg/mL, 300 rpm, 25 °C); 839 ± 15 nm in data set [3] (particles from stock 20 mg/mL, 300 rpm, 25 °C). In addition, the “diffusion coefficient Dp” value in data set [3] (particles from stock 5 mg/mL, 1000 rpm, 25 °C (254 nm), listed as LPV) was 1.94 ± 0.00 ×10^–8 cm^2/s; in data set [3] (particles from stock 12 mg/mL, 300 rpm, 25 °C (454 nm), listed as LPV), 1.09 ± 0.00 ×10^–8 cm^2/s; in data set [3] (particles from stock 20 mg/mL, 300 rpm, 25 °C (839 nm), listed as LPV), 0.59 ± 0.01 ×10^–8 cm^2/s. The pKa result in data set [4] (no reference printed) is reported as “not dissociated at physiological pHs”; in data set [4] (no reference printed, listed as Lopinavir), “not expected to dissociate within physiological pH ranges”. Further, the “Tg, dry” value in data set [5] is 69 °C. In addition, the “glass transition temperature (Tg)” value in data set [5] is 69 °C.

The values above are taken from paper PMC9449982 (Molecular Pharmaceutics, 2022).
